According to ChEMBL document CHEMBL1122708, “Preparation and antibacterial activities of new 1,2,3-diazaborine derivatives and analogues” (1984):
Values after ≈ are worked out from the molar mass of the structure shown.

Tests used:
[1] = tested on: Klebsiella aerogenes; experiment: Minimum inhibitory concentration of compound against Enterobacter aerogenes delta 220; type: functional
[2] = tested on: Klebsiella pneumoniae; experiment: Minimum inhibitory concentration of compound against Klebsiella pneumoniae delta 217; type: functional
[3] = tested on: Escherichia coli; experiment: Antibacterial activity againist Escherichia coli 120 infected NMRI mice after peroral administration; type: functional; conditions: po
Method in brief: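 ED50 in NMRI mice infected intraperitoneally with E. coli 120; compound given orally immediately and 5 h after infection.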

[4] = tested on: Neisseria gonorrhoeae; experiment: Minimum inhibitory concentration of compound against Neisseria gonorrhoeae AS 7720; type: functional
Method in brief: (§1)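 Agar dilution on Kellogg agar, 10⁶ colony forming units, incubated 20 h at 36 °C in 5% CO₂; MIC is the lowest concentration giving no visible growth.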

[5] = tested on: Proteus mirabilis; experiment: Minimum inhibitory concentration against Proteus mirabilis delta 89; type: functional
[6] = tested on: Salmonella typhimurium; experiment: Minimum inhibitory concentration of compound against Salmonella Typhimurium delta 119; type: functional, Salmonella enterica subsp. enterica serovar Typhimurium; conditions: Salmonella enterica
[7] = tested on: Neisseria gonorrhoeae; experiment: Minimum inhibitory concentration of compound against Neisseria gonorrhoeae W2; type: functional; method in brief: as §1
[8] = tested on: Escherichia coli; experiment: Minimum inhibitory concentration of compound against Escherichia coli delta 120; type: functional

SMILES	MIC [1] [µg/mL]	MIC [2] [µg/mL]	ED50 [3] [mg/kg]	MIC [4] [µg/mL]	MIC [5] [µg/mL]	MIC [6] [µg/mL]	MIC [7] [µg/mL]	MIC [8] [µg/mL]
Cc1ccc(S(=O)(=O)N2N=Cc3ccccc3B2O)cc1	> 50	3.12 (≈ 10.4 µM)	~25	2 (≈ 6.66 µM)	12.5 (≈ 41.6 µM)	6.25 (≈ 20.8 µM)	8 (≈ 26.7 µM)	25 (≈ 83.3 µM)
Cc1ccc(S(=O)(=O)N2N=Cc3c(Cl)cc(N(C)C)cc3B2O)cc1	–	–	> 300	–	–	> 50	–	> 50
CS(=O)(=O)N1N=Cc2ccccc2B1O	–	–	–	–	–	> 50	–	> 50
Cc1cc(C)c(S(=O)(=O)N2N=Cc3c(F)cccc3B2O)c(C)c1	> 50	50 (≈ 144 µM)	> 100	–	10 (≈ 28.9 µM)	> 50	–	> 50
O=S(=O)(c1cc(Cl)c(Cl)cc1Cl)N1N=Cc2oc(Br)cc2B1O	> 50	50 (≈ 109 µM)	> 300	0.5 (≈ 1.09 µM)	6.25 (≈ 13.6 µM)	50 (≈ 109 µM)	2 (≈ 4.36 µM)	> 50
Cc1ccc(S(=O)(=O)N2N=Cc3ccc(O)cc3B2O)cc1	–	–	~300	–	–	> 50	–	> 50
O=S(=O)(c1cc(Cl)c(Cl)cc1Cl)N1N=Cc2cc(Br)ccc2B1O	> 50	50 (≈ 107 µM)	> 300	1 (≈ 2.14 µM)	6.25 (≈ 13.3 µM)	> 50	8 (≈ 17.1 µM)	> 50
Cc1ccc(S(=O)(=O)N2N=Cc3ccc(F)cc3B2O)cc1	–	–	~250	–	–	> 50	–	> 50
Cc1ccc(S(=O)(=O)N2N=Cc3oc(C)cc3B2O)cc1	25 (≈ 82.2 µM)	1.56 (≈ 5.13 µM)	~10	1 (≈ 3.29 µM)	3.12 (≈ 10.3 µM)	3.12 (≈ 10.3 µM)	8 (≈ 26.3 µM)	12.5 (≈ 41.1 µM)
Cc1ccc(S(=O)(=O)N2N=Cc3oc(Br)cc3B2O)cc1	25 (≈ 67.7 µM)	3.12 (≈ 8.46 µM)	~30	2 (≈ 5.42 µM)	3.12 (≈ 8.46 µM)	3.12 (≈ 8.46 µM)	8 (≈ 21.7 µM)	12.5 (≈ 33.9 µM)
Cc1ccc(S(=O)(=O)N2N=Cc3cc(Br)ccc3B2O)cc1	> 50	6.25 (≈ 16.5 µM)	~40	1 (≈ 2.64 µM)	1.56 (≈ 4.12 µM)	6.25 (≈ 16.5 µM)	2 (≈ 5.28 µM)	25 (≈ 66 µM)
